Values joined by “and” are separate entries in the source; they are usually repeats but may differ in a detail not shown here. Equal entries are not always repeated.
How the values were obtained:
Canis familiaris [1] = species on record: Canis familiaris; assay: In vitro electrophysiological evaluation in canine cardiac ventricular muscle reported as maximum % change for functional refractory period (FRP) at 0.1-100 uM concentration range; concentration at which it occurred is 100 uM; parameters: species or system Canis lupus familiaris, Muscle tissue
Outline: (§1)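 Canine right ventricle and papillary muscle strips in oxygenated Tyrode's solution, fitted with stimulating and recording electrodes. The extra-stimulus conduction-interval method was adapted for in vitro use. FRP and CT were read from a conduction-interval curve before and after various compound concentrations, and expressed as percent change from control. Compounds were taken from 10 mM deionized-water stock into Tyrode's. Each strip was used once as its own control.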

Canis familiaris [2] = species on record: Canis familiaris; assay: In vitro electrophysiological evaluation in canine cardiac ventricular muscle reported as % change for the functional refractory period (FRP) at 10 uM at concentration range of 0.1-100 uM; parameters: species or system Canis lupus familiaris, Muscle tissue; outline: as §1
Canis familiaris [3] = species on record: Canis familiaris; assay: In vitro electrophysiological evaluation in canine cardiac ventricular muscle reported as % change for conduction time(CT) at 10 uM at 0.1-100 uM concentration range; Minimal (<10% decrease or increase in CT).; type: functional, Canis lupus familiaris, Muscle tissue
Canis familiaris [4] = species on record: Canis familiaris; assay: In vitro electrophysiological evaluation in canine cardiac ventricular muscle reported as maximum % change for conduction time(CT) at 0.1-100 uM concentration range; Minimal (<10% decrease or increase in CT).; type: functional, Canis lupus familiaris, Muscle tissue; outline: as §1
Canis familiaris [5] = species on record: Canis familiaris; assay: In vitro electrophysiological evaluation in canine cardiac Purkinje fibres reported as percent change Vmax at 10 uM at concentration range of 1-100 uM; type: functional; conditions: Canis lupus familiaris, Purkinje fiber
Outline: (§2)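 Canine cardiac Purkinje fibres, intracellular microelectrode recording, paced at a basic cycle length of 1 s. APD95 and Vmax read simultaneously. Compound: 10 mM stock in deionized water, diluted into Tyrode's solution, tested over the stated concentration range. Each fibre used once as its own control. Result is % change from control, given at 10 µM or as the maximum with its concentration. M = <10% decrease or an increase in Vmax.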

Canis familiaris [6] = species on record: Canis familiaris; assay: In vitro electrophysiological evaluation in canine cardiac Purkinje fibres reported as percent change Vmax at 10 uM at concentration range of 1-100 uM; Minimal (<10% decrease or increase in V max).; type: functional; conditions: Canis lupus familiaris, Purkinje fiber; outline: as §2
Canis familiaris [7] = species on record: Canis familiaris; assay: In vitro electrophysiological evaluation in canine cardiac Purkinje fibres reported as maximum percent change Vmax concentration range of 1-100 uM; Minimal (<10% decrease or increase in V max).; type: functional; conditions: Canis lupus familiaris; Purkinje fiber; outline: as §2
Canis familiaris [8] = species on record: Canis familiaris; assay: (§3) In vitro electrophysiological evaluation in canine cardiac occurred is 100 uM; type: functional; conditions: Canis lupus familiaris; Heart
Canis familiaris [9] = species on record: Canis familiaris; assay: In vitro electrophysiological evaluation in canine cardiac Purkinje fibres reported as % change for action potential duration at 10 uM at 1-100 uM concentration range; type: functional, Canis lupus familiaris, Purkinje fiber; outline: as §2
Canis familiaris [10] = species on record: Canis familiaris; assay: In vitro electrophysiological evaluation in canine cardiac Purkinje fibres reported as % change for action potential duration at a concentration of 10 uM; type: functional, Canis lupus familiaris, Purkinje fiber; outline: as §2
Canis familiaris [11] = species on record: Canis familiaris; assay: (§4) In vitro electrophysiological activity in canine cardiac occurred is 100 uM; type: functional, Canis lupus familiaris, Heart
Canis familiaris [12] = species on record: Canis familiaris; assay: In vitro electrophysiological evaluation in canine cardiac ventricular muscle reported as maximum % change for functional refractory period (FRP) at 0.1-100 uM concentration range; concentration at which it occurred is 10 uM; parameters: species or system Canis lupus familiaris, Muscle tissue; outline: as §1
Canis familiaris [13] = species on record: Canis familiaris; assay: In vitro electrophysiological evaluation in canine cardiac Purkinje fibres reported as percent change Vmax at 10 uM at concentration range of 0.1-100 uM; Minimal (<10% decrease or increase in V max).; type: functional, organism-based; conditions: Canis lupus familiaris, Purkinje fiber; outline: as §2
Canis familiaris [14] = species on record: Canis familiaris; assay: In vitro electrophysiological evaluation in canine cardiac Purkinje fibres reported as percent change Vmax at 10 uM at concentration range of 0.1-100 uM.; type: functional, organism-based; conditions: Canis lupus familiaris, Purkinje fiber; outline: as §2
Canis familiaris [15] = species on record: Canis familiaris; assay: as §3; type: functional; conditions: Canis lupus familiaris; Heart; remark: listed apart in the source
Canis familiaris [16] = species on record: Canis familiaris; assay: In vitro electrophysiological evaluation in canine cardiac Purkinje fibres reported as % change for action potential duration at 10 uM at 0.1-100 uM concentration range; type: functional, Canis lupus familiaris, Purkinje fiber; outline: as §2
Canis familiaris [17] = species on record: Canis familiaris; assay: In vitro electrophysiological activity in canine cardiac occurred is 10 uM; type: functional, Canis lupus familiaris, Heart
Canis familiaris [18] = species on record: Canis familiaris; assay: as §4; type: functional, Canis lupus familiaris, Heart; remark: listed apart in the source

| Structure (SMILES) | FRP (Canis familiaris [1]) | FRP (Canis familiaris [2]) | CT (Canis familiaris [3]) [%] | CT (Canis familiaris [4]) [%] | Vmax (Canis familiaris [5]) [%] | Vmax (Canis familiaris [6]) [%] | Vmax (Canis familiaris [7]) [%] | Vmax (Canis familiaris [8]) [%] | APD95 (Canis familiaris [9]) [%] | APD95 (Canis familiaris [10]) [%] | APD95 (Canis familiaris [11]) | FRP (Canis familiaris [12]) [%] | Vmax (Canis familiaris [13]) [%] | Vmax (Canis familiaris [14]) [%] | Vmax (Canis familiaris [15]) | APD95 (Canis familiaris [16]) | APD95 (Canis familiaris [17]) | APD95 (Canis familiaris [18]) [%] |
| --- | --- | --- | --- | --- | --- | --- | --- | --- | --- | --- | --- | --- | --- | --- | --- | --- | --- | --- |
| CCOC(=O)C(CC1C(=O)C2CCN1CC2)C(=O)c1ccc(NS(C)(=O)=O)cc1.Cl (stereo not drawn) | 7% and 16% | 5% and 9% | <10 | <10 | -24 | < 10 | < 10 | -36 | 12 | 11 | 39% and 40% |  |  |  |  |  |  |  |
| CCOC(=O)C(CC1C(=O)C2CCN1CC2)C(=O)c1ccc([N+](=O)[O-])cc1.Cl (stereo not drawn) | 38% | 22% and 35% | <10 | <10 |  |  |  |  |  | 2 | -12% and 0% and -5% | 22 | < 10 | -12 | -26% and -13% and -18% | 23% and 22% | 23% and 22% |  |
| CS(=O)(=O)Nc1cc(C(=O)CCC2C(=O)C3CCN2CC3)ccc1Cl.Cl (stereo not drawn) | 21% and 32% and 15% |  | <10 | <10 |  |  | < 10 | -28 | -3 | -4 | 17% |  | < 10 |  |  |  |  | 21 |

Source: ChEMBL document CHEMBL1123566, “Synthesis and cardiac electrophysiological activity of 2- and 3-[(substituted phenyl)alkyl]quinuclidines. Structure-activity relationships” (1987)
